Experimental data reported in ChEMBL document CHEMBL5653613 (Mol Cancer Ther, 2013).
Active and inactive are the calls of the source. No cut-off for these calls is given here.

Tests used:
ZR-75-1 [1] = test: Inhibition of cell proliferation of human ZR-75-1 cells with RON-/- at 5 umol/L incubated for 72 hrs followed by media replacement without compound measured upto 10 days by microscopic analysis; format: functional, cell-based; settings: dose 5.0 µmol/L
T47D [2] = test: Induction of polyploidy in human T47D cells with RON-/- at 5 umol/L incubated for 72 hrs by microscopic analysis; format: functional, cell-based; settings: dose 5.0 µmol/L
Method in brief: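 Cells (2 106 per 60-mm dish) transiently transfected for 48 hours with 1 nmol/L scrambled or RON-specific siRNA, with knockdown confirmed by anti-RON Western blot. […] Polyploidy monitored and photographed by microscopy, with untransfected and scrambled-siRNA cells as comparators.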

[3] = (§1) Effect on doxorubicin resistance in human ZR-75-1 cells with compound-induced polyploidy assessed as change in doxorubicin-induced cytotoxicity by measuring increase in DOX IC50 at 5 umol/L preincubated for 72 hrs followed by compound washout and subsequent doxorubicin treatment for 72 hrs by MTS assay; format: functional, cell-based
MCF7 [4] = test: Induction of polyploidy in human MCF7 cells assessed as cells with 2N chromosome contents at 5 uM incubated for 24 hrs by PI staining based flow cytometry (reference value: 52); format: functional
ZR-75-1 [5] = test: Induction of polyploidy in human ZR-75-1 cells at 5 uM incubated for 72 hrs by microscopic analysis; format: functional, cell-based
Method in brief: (§2)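 Cells stained with Hema-3 and photographed under a light microscope with CCD camera. Polyploid cells scored as percent of the population.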

T47D [6] = test: Disruption of microtubule dynamics in human T47D cells assessed as condensed irregular-shaped chromosomes at 5 umol/L incubated for 24 hrs by immunofluorescence staining based analysis; format: functional, cell-based; settings: dose 5.0 µmol/L
Method in brief: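 T-47D cells (1 × 10^6/dish) in RPMI-1640 with 5% FBS were treated with or without 5 µmol/L for 24, 48 and 72 h. Cells were fixed in cold acetone and stained with mouse anti-α-tubulin or anti-γ-tubulin, then an FITC anti-mouse IgG secondary, plus DAPI. Fluorescence microscopy, 200× magnification.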

T47D [7] = test: Induction of polyploidy in human T47D cells assessed as cells with 8N chromosome contents at 5 uM incubated for 24 hrs by PI staining based flow cytometry (reference value: 0); format: functional
[8] = as §1, with “methotrexate” for “doxorubicin”, “T47D” for “ZR-75-1”, “methotrexate-induced” for “doxorubicin-induced”, “methotrexate” for “DOX”; format: functional, cell-based
MCF7 [9] = test: Induction of polyploidy in human MCF7 cells assessed as cells with 4N chromosome contents at 5 uM incubated for 72 hrs by PI staining based flow cytometry (reference value: 36); format: functional
MCF7 [10] = test: Induction of polyploidy in human MCF7 cells at 5 uM incubated for 72 hrs by microscopic analysis; format: functional, cell-based; method in brief: as §2
T47D [11] = test: Induction of apoptosis in human T47D cells assessed as cell death at 5 uM; format: functional, cell-based; settings: TDE = time-dependent effect
T47D [12] = test: Induction of polyploidy in human T47D cells with RON-/- at 5 umol/L incubated for 72 hrs followed by media replacement without compound measured upto 10 days by microscopic analysis; format: functional, cell-based; settings: dose 5.0 µmol/L
MCF7 [13] = test: Downregulation of histone H3 expression in human MCF7 cells at 5 umol/L incubated upto 72 hrs by Western blot analysis; format: functional, cell-based; settings: dose 5.0 µmol/L
Method in brief: (§3)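 Cells were treated with 5 µmol/L for 0, 24, 48 and 72 h. Lysates were immunoblotted for AURK-B, phospho-Ser10 histone H3 and total histone H3, with β-actin reprobe as the loading control. Detection by enhanced chemiluminescence.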

ZR-75-1 [14] = test: Induction of polyploidy in human ZR-75-1 cells assessed as cells with 4N chromosome contents at 5 uM incubated for 48 hrs by PI staining based flow cytometry (reference value: 35); format: functional
ZR-75-1 [15] = test: Induction of polyploidy in human ZR-75-1 cells assessed as cells with 16N chromosome contents at 5 uM incubated for 48 hrs by PI staining based flow cytometry (reference value: 0); format: functional
MCF7 [16] = test: Induction of apoptosis in human MCF7 cells assessed as necrotic cells at 5 umol/L incubated for 3 days by Annexin V/PI staining based flow cytometry (reference value: 0.4 %); format: functional; settings: dose 5 µmol/L; time 3 day; at 5 µM
T47D [17] = test: Induction of apoptosis in human T47D cells assessed as early cells at 5 umol/L incubated for 3 days by Annexin V/PI staining based flow cytometry (reference value: 0.8 %); format: functional; settings: dose 5 µmol/L; time 3 day; at 5 µM
MCF7 [18] = test: Induction of polyploidy in human MCF7 cells assessed as cells with 16N chromosome contents at 5 uM incubated for 72 hrs by PI staining based flow cytometry (reference value: 0); format: functional
ZR-75-1 [19] = test: Induction of polyploidy in human ZR-75-1 cells at 10 umol/L incubated for 72 hrs by microscopic analysis relative to control; format: functional; settings: dose 10 µmol/L, at 10 µM; method in brief: as §2
T47D [20] = test: Induction of cell cycle arrest at metaphase in human T47D cells assessed as disorganization of multipolar mitotic spindles at 5 umol/L preincubated for 24 hrs followed by extensive compound washout and subsequent culturing in compound-free media measured upto 3 days by immunofluorescence staining based analysis; format: functional; settings: dose 5.0 µmol/L
MCF7 [21] = test: Induction of polyploidy in human MCF7 cells assessed as cells with 16N chromosome contents at 5 uM incubated for 48 hrs by PI staining based flow cytometry (reference value: 0); format: functional
T47D [22] = test: Induction of polyploidy in human T47D cells assessed as cells with 16N chromosome contents at 5 uM incubated for 24 hrs by PI staining based flow cytometry (reference value: 0); format: functional
ZR-75-1 [23] = test: Induction of polyploidy in human ZR-75-1 cells assessed as cells with 4N chromosome contents at 5 uM incubated for 72 hrs by PI staining based flow cytometry (reference value: 35); format: functional
ZR-75-1 [24] = test: Induction of polyploidy in human ZR-75-1 cells assessed as cells with 4N chromosome contents at 5 uM incubated for 24 hrs by PI staining based flow cytometry (reference value: 35); format: functional
MCF7 [25] = test: Induction of apoptosis in human MCF7 cells assessed as early cells at 5 umol/L incubated for 3 days by Annexin V/PI staining based flow cytometry (reference value: 0.1 %); format: functional; settings: dose 5 µmol/L; time 3 day; at 5 µM
T-47D (Homo sapiens) = test: Disruption of microtubule dynamics in human T-47D cells at 5 umol/L incubated upto 72 hrs by immunofluorescence staining based analysis; settings: dose 5.0 µmol/L
T47D [26] = test: Downregulation of histone H3 expression in human T47D cells at 5 umol/L incubated upto 72 hrs by Western blot analysis; format: functional, cell-based; settings: dose 5.0 µmol/L; method in brief: as §3
[27] = as §1, with “methotrexate” for “doxorubicin”, “methotrexate-induced” for “doxorubicin-induced”, “methotrexate” for “DOX”; format: functional, cell-based
Method in brief: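 Cells were first given the inducing compound for 72 h in 100-mm dishes. Polyploid cells were collected, washed and replated at 5,000 cells/well, with untreated cells at the same density as control. Methotrexate was added over a concentration range for 72 h, in triplicate. Viability was read by MTS assay and the IC50 calculated; 1 of 3 experiments shown.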

ZR-75-1 [28] = test: Induction of polyploidy in human ZR-75-1 cells with RON-/- at 5 umol/L incubated for 72 hrs followed by media replacement without compound measured upto 10 days by microscopic analysis; format: functional, cell-based; settings: dose 5.0 µmol/L
T47D [29] = test: Induction of polyploidy in human T47D cell at 5 umol/L by microscopic analysis; format: functional, cell-based; settings: dose 5.0 µmol/L, time 72.0 hrs, TDE = time-dependent effect
[30] = as §1, with “cisplatin” for “doxorubicin”, “cisplatin-induced” for “doxorubicin-induced”, “cisplatin” for “DOX”; format: functional, cell-based

Question: What does the source list for `CCOc1ccn(-c2ccc(F)cc2)c(=O)c1C(=O)Nc1ccc(Oc2ccnc(N)c2Cl)c(F)c1` [BMS-777607]?
Answer: inhibition (ZR-75-1 [1]): inactive; Activity (T47D [2]): Active; IC50 [3]: 1180 nM; Activity (MCF7 [4]): 15.5; Activity (ZR-75-1 [5]): Active; Activity (T47D [6]): Active; Activity (T47D [7]): 26; IC50 [8]: 585 nM; Activity (MCF7 [9]): 41; Activity (MCF7 [10]): Active; Activity (T47D [11]): Tde; Activity (T47D [12]): Active; Activity (MCF7 [13]): inactive; Activity (ZR-75-1 [14]): 12; Activity (ZR-75-1 [15]): 32; Activity (MCF7 [16]): 0.5%; Activity (T47D [17]): 2.2%; Activity (MCF7 [18]): 0; Activity (ZR-75-1 [19]): 88%; Activity (T47D [20]): Active; Activity (MCF7 [21]): 0; Activity (T47D [22]): 10; Activity (ZR-75-1 [23]): 12; Activity (ZR-75-1 [24]): 45.5; Activity (MCF7 [25]): 0.2%; Activity (T-47D (Homo sapiens)): Active; Activity (T47D [26]): inactive; IC50 [27]: 430 nM; Activity (ZR-75-1 [28]): Active; Activity (T47D [29]): Tde; IC50 [30]: 3.4 nM
